From ChEMBL document CHEMBL2062476, “One pot efficient diversity oriented synthesis of polyfunctional styryl thiazolopyrimidines and their bio-evaluation as antimalarial and anti-HIV agents” (Eur J Med Chem, 2012)
In brackets after ≈: the same amount, converted by molar mass.

What was measured:
Plasmodium falciparum [1] = assay: Antimalarial activity against chloroquine sensitive Plasmodium falciparum 3D7 infected in RBCs incubated for 72 hrs by SYBRgreen dye based fluorometric assay; format: functional, organism-based; settings: 3D7, 72 h
Outline: (§1)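 Parasites kept in RPMI-1640 (HEPES) with 0.5% AlbuMaxII, 0.2% glucose, 0.2% NaHCO3, 15 µM hypoxanthine, 37 °C, 5% CO2. Compounds in DMSO (10mg/mL stock), two-fold serial dilutions. Infected erythrocytes added at 4% haematocrit, 1% parasitaemia, incubated 72 h. Lysis buffer with SYBR green added for 4 h in the dark at room temp. Fluorescence read at ex 485/em 535 nm. IC50 taken from parasite DNA content relative to controls.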

Plasmodium falciparum [2] = assay: Antimalarial activity against chloroquine resistant Plasmodium falciparum K1 infected in RBCs incubated for 72 hrs by SYBRgreen dye based fluorometric assay; format: functional, organism-based; settings: K1, 72 h; outline: as §1
[3] = Cytotoxicity against african green monkey Vero C1008 cells incubated for 72 hrs by resazurin dye based fluorometric assay; format: cell-based; settings: chlorocebus sabaeus
Outline: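 Vero (C1008) cells grown in MEM with 15% FBS, 37 °C, 5% CO2; trypsinized, seeded at 1 × 10^5 cells/mL and left to adhere overnight. Serial compound dilutions added for 72 h. Resazurin added, fluorescence read after 4 h; CC50 derived from viability.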

[4] = Selectivity index, ratio of CC50 for african green monkey Vero C1008 cells to IC50 for chloroquine sensitive Plasmodium falciparum 3D7; format: functional
Outline: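 SI = CC50 in Vero cells (resazurin, 72 h) divided by IC50 against P. falciparum 3D7. The IC50 came from a SYBR green assay: cultures in RPMI-1640 with 0.5% AlbuMaxII and 15 µM hypoxanthine, 4% haematocrit, 1% parasitaemia, two-fold dilutions, 72 h at 37 °C. Lysis with SYBR green for 4 h, read at ex 485/em 535 nm.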

[5] = Selectivity index, ratio of CC50 for african green monkey Vero C1008 cells to IC50 for chloroquine resistant Plasmodium falciparum K1; format: functional
Outline: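 Vero C1008 cells grown in MEM with 15% FBS. Seeded at 1 × 10^5 cells/mL, left to adhere overnight, then exposed to serial compound dilutions for 72 h. Viability read by resazurin fluorescence after 4 h and CC50 derived. SI = CC50 / IC50 against K1, with IC50 from the 72 h SYBR green parasite assay.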

[6] = tested on: Human immunodeficiency virus; assay: Inhibition of HIV reverse transcriptase activity at 10 ug/ml incubated at 37 degC for 1 hr by ELISA RT assay
Outline: (§2)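 Colorimetric ELISA kit: template/primer with dNTPs (digoxigenin- and biotin-labelled dUTP) plus HIV-1 RT in lysis buffer, 60 µl total, 37 °C for 1 h; no-RT lysis buffer as negative control. Product captured on streptavidin plate 1 h at 37 °C, anti-DIG-POD (200 mU/mL) 1 h, ABTS substrate; OD 405 nm (reference 490 nm).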

[7] = tested on: Human immunodeficiency virus; assay: Inhibition of HIV reverse transcriptase activity at 100 ug/ml incubated at 37 degC for 1 hr by ELISA RT assay; outline: as §2

Compound | IC50 (Plasmodium falciparum [1]) | IC50 (Plasmodium falciparum [2]) | CC50 at 72 h [3] | Ratio CC50/IC50 [4] | Ratio CC50/IC50 [5] | inhibition [6] | inhibition [7]
COc1cc(/C=C/C(=O)C2=C(/C=C/c3cc(OC)c(OC)c(OC)c3)N=C3SC=C(C)N3C2c2ccccc2)cc(OC)c1OC (centres undefined) | 0.5 µg/mL (≈ 0.78 µM) | < 0.3 µg/mL | 260 µg/mL (≈ 407 µM) | 520.94 | >868.23 | 5.69% | 66.9%
COc1ccc(/C=C/C(=O)C2=C(/C=C/c3ccc(OC)cc3)N=C3SC=C(C)N3C2c2cc(OC)c(OC)c(OC)c2)cc1 (centres undefined) | 1.57 µg/mL (≈ 2.57 µM) | 0.71 µg/mL (≈ 1.16 µM) | 348 µg/mL (≈ 570 µM) | 221.57 | 489.94 | 30.1% | 51.3%
COc1cc(/C=C\C2=C(C(=O)/C=C/c3cc(OC)c(OC)c(OC)c3)C(c3cc(OC)c(OC)c(OC)c3)N3C(C)=CSC3=N2)cc(OC)c1OC (centres undefined) | 6.82 µg/mL (≈ 9.33 µM) | < 0.76 µg/mL | 167 µg/mL (≈ 228 µM) | 24.44 | >219.3 | 48.4% | 55.9%
CC1=CSC2=NC(/C=C/c3ccc(Br)cc3)=C(C(=O)/C=C/c3ccc(Br)cc3)C(c3ccc(Cl)cc3)N12 (centres undefined) | 1.27 µg/mL (≈ 1.95 µM) | 1.22 µg/mL (≈ 1.87 µM) | 420 µg/mL (≈ 643 µM) | 330.51 | 344.06 | 17.8% | 26.5%
COc1ccc(/C=C/C(=O)C2=C(/C=C/c3ccc(OC)cc3)N=C3SC=C(C)N3C2c2ccccc2)cc1 (centres undefined) | 2.19 µg/mL (≈ 4.21 µM) | < 0.76 µg/mL | 358 µg/mL (≈ 688 µM) | 163.56 | >471.31 | 40.6% | 32.7%
CC1=CSC2=NC(/C=C/c3ccc(OCc4ccccc4)cc3)=C(C(=O)/C=C/c3ccc(OCc4ccccc4)cc3)C(c3ccc(Cl)cc3)N12 (centres undefined) | 6.97 µg/mL (≈ 9.85 µM) | 19.6 µg/mL (≈ 27.6 µM) | > 500 µg/mL | >71.74 | >25.56 | 17.6% | 18.6%
COc1ccc(C2C(C(=O)/C=C/c3ccccc3)=C(/C=C/c3ccccc3)N=C3SC=C(C)N32)cc1 (centres undefined) | 2.11 µg/mL (≈ 4.3 µM) | 0.85 µg/mL (≈ 1.73 µM) | 211 µg/mL (≈ 430 µM) | 99.95 | 248.11 | 39.4% | 48.6%
COc1ccc(C2C(C(=O)/C=C/c3cccs3)=C(/C=C/c3cccs3)N=C3SC=C(C)N32)cc1 (centres undefined) | 5.17 µg/mL (≈ 10.3 µM) | 2.03 µg/mL (≈ 4.04 µM) | 235 µg/mL (≈ 468 µM) | 45.48 | 115.83 | 47.7% | 54.4%
CC1=CSC2=NC(/C=C/c3ccc(F)cc3)=C(C(=O)/C=C/c3ccc(F)cc3)C(c3ccccc3)N12 (centres undefined) | 2.68 µg/mL (≈ 5.4 µM) | 1.59 µg/mL (≈ 3.2 µM) | 306 µg/mL (≈ 616 µM) | 114.22 | 192.53 | 30% | 59.2%
CC1=CSC2=NC(/C=C/c3ccc(OCc4ccccc4)cc3)=C(C(=O)/C=C/c3ccc(OCc4ccccc4)cc3)C(c3ccccc3)N12 (centres undefined) | 24.5 µg/mL (≈ 36.4 µM) | 4.3 µg/mL (≈ 6.39 µM) | > 500 µg/mL | >20.39 | >116.28 | 47.7% | 56.3%
CC1=CSC2=NC(/C=C/c3cccc(Cl)c3)=C(C(=O)/C=C/c3cccc(Cl)c3)C(c3ccccc3)N12 (centres undefined) | 0.79 µg/mL (≈ 1.49 µM) | 1.2 µg/mL (≈ 2.27 µM) | 286 µg/mL (≈ 540 µM) | 361.96 | 238.29 | 15.4% | 54.5%
CC1=CSC2=NC(/C=C/c3ccccc3)=C(C(=O)/C=C/c3ccccc3)C(c3ccccc3)N12 (centres undefined) | 0.57 µg/mL (≈ 1.24 µM) | 0.79 µg/mL (≈ 1.72 µM) | 195 µg/mL (≈ 424 µM) | 342.93 | 247.43 | 42.3% | 49.6%
Cc1ccnc2c1NC(=O)c1cccnc1N2C1CC1 | – | – | – | – | – | 97.9% | –
COc1ccc(C2C(C(=O)/C=C/c3ccc(F)cc3)=C(/C=C/c3ccc(F)cc3)N=C3SC=C(C)N32)cc1 (centres undefined) | 5.15 µg/mL (≈ 9.78 µM) | 1.09 µg/mL (≈ 2.07 µM) | 261 µg/mL (≈ 495 µM) | 50.65 | 239.29 | 9.22% | 41.4%
CC1=CSC2=NC(/C=C/c3ccc4c(c3)OCO4)=C(C(=O)/C=C/c3ccc4c(c3)OCO4)C(c3ccccc3)N12 (centres undefined) | 5.07 µg/mL (≈ 9.24 µM) | 1.09 µg/mL (≈ 1.99 µM) | 497 µg/mL (≈ 905 µM) | 97.97 | 455.71 | – | –
CC1=CSC2=NC(/C=C/c3cccc(Cl)c3)=C(C(=O)/C=C/c3cccc(Cl)c3)C(c3ccc(Cl)cc3)N12 (centres undefined) | 2.25 µg/mL (≈ 3.99 µM) | < 0.76 µg/mL | 317 µg/mL (≈ 563 µM) | 141.02 | >417.5 | 13.2% | 16.6%
CC1=CSC2=NC(/C=C/c3ccc(Br)cc3)=C(C(=O)/C=C/c3ccc(Br)cc3)C(c3ccccc3)N12 (centres undefined) | 5.38 µg/mL (≈ 8.7 µM) | 2.5 µg/mL (≈ 4.04 µM) | 282 µg/mL (≈ 457 µM) | 52.48 | 112.93 | 39.8% | 55.4%
COc1ccc(C2C(C(=O)/C=C/c3ccc4c(c3)OCO4)=C(/C=C/c3ccc4c(c3)OCO4)N=C3SC=C(C)N32)cc1 (centres undefined) | 3.94 µg/mL (≈ 6.81 µM) | 1.14 µg/mL (≈ 1.97 µM) | 418 µg/mL (≈ 722 µM) | 106 | – | 58.8% | 70.8%
CC1=CSC2=NC(/C=C/c3ccc(Cl)cc3)=C(C(=O)/C=C/c3ccc(Cl)cc3)C(c3ccc(Cl)cc3)N12 (centres undefined) | 0.85 µg/mL (≈ 1.51 µM) | 0.6 µg/mL (≈ 1.06 µM) | 309 µg/mL (≈ 548 µM) | 363.57 | 515.05 | 10.6% | 11.4%
COc1ccc(C2C(C(=O)/C=C/c3ccc(Cl)cc3)=C(/C=C/c3ccc(Cl)cc3)N=C3SC=C(C)N32)cc1 (centres undefined) | 5.3 µg/mL (≈ 9.47 µM) | 1.49 µg/mL (≈ 2.66 µM) | 273 µg/mL (≈ 487 µM) | 51.42 | 182.89 | 31.2% | 50.9%
CC1=CSC2=NC(/C=C/c3ccccc3)=C(C(=O)/C=C/c3ccccc3)C(c3ccc(Cl)cc3)N12 (centres undefined) | 0.5 µg/mL (≈ 1.01 µM) | 0.27 µg/mL (≈ 0.545 µM) | 320 µg/mL (≈ 646 µM) | 639.3 | 1183.89 | 23.6% | 30.6%
CC1=CSC2=NC(/C=C/c3ccc(Cl)cc3)=C(C(=O)/C=C/c3ccc(Cl)cc3)C(c3ccccc3)N12 (centres undefined) | 5.15 µg/mL (≈ 9.73 µM) | 2.71 µg/mL (≈ 5.12 µM) | 252 µg/mL (≈ 477 µM) | 49.03 | 93.17 | 42.6% | 53.4%
CC1=CSC2=NC(/C=C/c3ccccc3Cl)=C(C(=O)/C=C/c3ccccc3Cl)C(c3ccccc3)N12 (centres undefined) | 0.56 µg/mL (≈ 1.06 µM) | 0.36 µg/mL (≈ 0.68 µM) | 206 µg/mL (≈ 389 µM) | 367.88 | 572.25 | 38.9% | 73.4%
CC1=CSC2=NC(/C=C/c3ccccc3Cl)=C(C(=O)/C=C/c3ccccc3Cl)C(c3ccc(Cl)cc3)N12 (centres undefined) | 5.9 µg/mL (≈ 10.5 µM) | 2.79 µg/mL (≈ 4.95 µM) | 430 µg/mL (≈ 762 µM) | 72.84 | 154.03 | 18% | 26.1%
